Consider 13 molecules from ChEMBL document CHEMBL1667819, “Aminopyridinecarboxamide-based inhaled IKK-2 inhibitors for asthma and COPD: Structure-activity relationship” (Bioorg Med Chem, 2011).

Series [1] concerns PBMC. Put plainly: Inhibition of LPS-stimulated TNFalpha release in human PBMC. In kind it is functional, cell-based. In a few lines: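 PBMC were Ficoll-isolated from heparinized blood of healthy donors and plated at 2.5 × 10⁵ cells/well in RPMI 1640 with 5% FBS and penicillin–streptomycin. Cells were preincubated with compound for 1 h, then stimulated with LPS (20 ng/ml) for 16 h. Supernatant TNFα was measured by ELISA, and IC50 is the mean of ≥3 experiments.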

Series [2] deals with T1, Inhibitor of nuclear factor kappa-B kinase subunit beta (Homo sapiens) (UniProt O14920).
T1 sequence (whole entry): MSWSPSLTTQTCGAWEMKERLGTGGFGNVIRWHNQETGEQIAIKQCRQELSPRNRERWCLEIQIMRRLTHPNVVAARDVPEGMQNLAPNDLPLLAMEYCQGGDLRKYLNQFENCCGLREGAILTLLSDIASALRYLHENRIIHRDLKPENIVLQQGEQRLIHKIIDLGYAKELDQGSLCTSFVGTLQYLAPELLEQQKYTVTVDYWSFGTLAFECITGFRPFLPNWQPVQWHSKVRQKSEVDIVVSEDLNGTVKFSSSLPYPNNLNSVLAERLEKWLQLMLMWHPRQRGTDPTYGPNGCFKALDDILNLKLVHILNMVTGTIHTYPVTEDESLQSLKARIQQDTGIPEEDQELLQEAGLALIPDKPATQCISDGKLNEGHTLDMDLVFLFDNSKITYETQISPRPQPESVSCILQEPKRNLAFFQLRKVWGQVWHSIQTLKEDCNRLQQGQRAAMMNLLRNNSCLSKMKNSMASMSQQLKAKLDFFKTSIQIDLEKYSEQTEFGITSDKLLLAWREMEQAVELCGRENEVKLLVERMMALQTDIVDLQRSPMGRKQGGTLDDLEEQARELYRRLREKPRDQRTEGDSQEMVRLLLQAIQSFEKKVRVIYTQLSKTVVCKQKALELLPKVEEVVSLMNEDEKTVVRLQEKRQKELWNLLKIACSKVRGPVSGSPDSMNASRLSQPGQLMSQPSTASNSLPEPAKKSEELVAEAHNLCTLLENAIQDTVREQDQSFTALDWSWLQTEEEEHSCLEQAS
Put plainly: Binding affinity to human recombinant IKK2 assessed as half life.

Series [3] has as its target T1, Inhibitor of nuclear factor kappa-B kinase subunit beta (Homo sapiens). Put plainly: Binding affinity to human IKK2 in PBMC assessed as half life by cell-based assay. In a few lines:
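Cryopreserved PBMC were thawed and plated, then exposed to compound for 1 h. Compound was removed by four spin-and-aspirate washes, and an unwashed plate served as control. Loss of inhibition after washout gave the cellular half-life.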

Series [4] is described as follows: Half life in human liver microsomes. In general terms: Liver microsomes are a subcellular fraction often used to study metabolism.
In series [5] the target is Voltage-gated inwardly rectifying potassium channel KCNH2 (Homo sapiens, UniProt Q12809). Put plainly: Displacement of dofetilide from human ERG transfected in HEK293 cells by fluorescence polarization assay. In a few lines: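 Competition binding used membranes from HEK-293 cells transfected with hERG. Test compound competed with Cy3B-tagged N-desmethyl dofetilide for channel binding, with fluorescence polarization read-out. Values are given as % of effect.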
Sequence of Voltage-gated inwardly rectifying potassium channel KCNH2 (Q12809 whole entry): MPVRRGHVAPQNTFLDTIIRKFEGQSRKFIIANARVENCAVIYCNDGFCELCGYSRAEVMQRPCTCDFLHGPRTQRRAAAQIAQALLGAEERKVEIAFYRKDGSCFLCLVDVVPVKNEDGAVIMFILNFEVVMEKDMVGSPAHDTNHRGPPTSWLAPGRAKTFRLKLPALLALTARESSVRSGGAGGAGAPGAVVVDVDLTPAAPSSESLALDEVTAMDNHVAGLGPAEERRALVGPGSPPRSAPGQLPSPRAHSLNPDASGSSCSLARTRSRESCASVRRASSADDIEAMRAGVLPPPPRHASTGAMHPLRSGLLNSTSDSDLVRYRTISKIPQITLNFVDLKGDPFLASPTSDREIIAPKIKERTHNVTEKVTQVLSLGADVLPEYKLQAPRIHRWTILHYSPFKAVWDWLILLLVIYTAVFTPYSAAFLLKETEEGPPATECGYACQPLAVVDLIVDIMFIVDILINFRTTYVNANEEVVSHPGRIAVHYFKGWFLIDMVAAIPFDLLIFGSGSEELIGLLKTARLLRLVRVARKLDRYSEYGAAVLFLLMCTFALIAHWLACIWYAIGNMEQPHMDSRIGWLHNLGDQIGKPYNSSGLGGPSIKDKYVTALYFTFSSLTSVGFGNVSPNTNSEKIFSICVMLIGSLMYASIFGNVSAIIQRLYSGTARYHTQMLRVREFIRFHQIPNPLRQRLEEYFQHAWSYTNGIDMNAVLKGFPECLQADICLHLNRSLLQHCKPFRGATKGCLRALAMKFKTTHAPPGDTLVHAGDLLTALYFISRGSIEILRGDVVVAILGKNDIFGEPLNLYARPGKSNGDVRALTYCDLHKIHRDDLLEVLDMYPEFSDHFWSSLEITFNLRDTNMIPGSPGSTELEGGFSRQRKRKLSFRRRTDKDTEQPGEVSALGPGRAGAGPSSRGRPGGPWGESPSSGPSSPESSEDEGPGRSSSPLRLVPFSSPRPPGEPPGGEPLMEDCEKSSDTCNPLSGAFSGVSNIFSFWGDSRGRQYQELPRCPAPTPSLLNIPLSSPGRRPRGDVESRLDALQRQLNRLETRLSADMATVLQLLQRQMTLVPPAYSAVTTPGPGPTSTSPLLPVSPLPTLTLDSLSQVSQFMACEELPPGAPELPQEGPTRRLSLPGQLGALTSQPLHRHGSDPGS

Series [6] deals with T2, Inhibitor of nuclear factor kappa-B kinase subunit beta (Homo sapiens, UniProt O14920).
T2 sequence (O14920 whole entry): T1 sequence (whole entry)
Put plainly: Inhibition of human recombinant IKK2.

With `CNC(=O)Cn1cc(CN2CCN(c3cc(C(=O)Nc4ccc5c(c4)-c4c(c(C(N)=O)nn4-c4ccc(F)cc4)CC5)c(Cl)cn3)CC2)cn1`, the IC50 – broadly, the concentration that gives 50% inhibition – in series [1] amounted to 15 nM; in series [6], 1.4 nM. The figures for the T1/2 in series [2] and in series [3] were 6 h and over 4 h, respectively. Besides, in series [4] (liver microsomes), the half-life (commonly how long it takes for the measured level to halve) is 0.217 h. Moreover, the “inhibition (INH)” value in series [5] was 57%.

Regarding `CCOC(=O)Cn1cc(CN2CCN(c3cc(C(=O)Nc4ccc5c(c4)-c4c(c(C(N)=O)nn4-c4cccc(F)c4)CC5)c(Cl)cn3)CC2)cn1`, the figures for the IC50 in series [1] and in series [6] were 9 nM and 5 nM, respectively. The T1/2 in series [2] is 5 h; in series [3], over 4 h. In addition, the half-life in series [4] (liver microsomes) is 0.05 h. The “inhibition (INH)” value in series [5] stood at 78%.

For the molecule `CCOC(=O)CCn1cc(CN2CCN(c3cc(C(=O)Nc4ccc5c(c4)-c4c(c(C(N)=O)nn4-c4ccc(F)cc4)CC5)c(Cl)cn3)CC2)cn1`, the IC50 stood at 14 nM in series [1] and 4.7 nM in series [6]. Moreover, the results for the T1/2 in series [2] and in series [3] were 6 h and over 4 h, respectively. This molecule displayed a half-life in series [4] (liver microsomes) of 0.05 h. The “inhibition (INH)” value in series [5] came out at 90%.

Consider `NC(=O)Cn1cc(CN2CCN(c3cc(C(=O)Nc4ccc5c(c4)-c4c(c(C(N)=O)nn4-c4ccc(F)cc4)CC5)c(Cl)cn3)CC2)cn1`, for which the half-inhibitory concentration (IC50) worked out at 7 nM in series [1] and 0.9 nM in series [6]. The T1/2 in series [2] is 5 h; in series [3], under 4 h. Besides, in series [4] (liver microsomes), the half-life came to 0.967 h. For the same molecule, the “inhibition (INH)” value in series [5] is 38%.

Consider `COCCNC(=O)Cn1cc(CN2CCN(c3cc(C(=O)Nc4ccc5c(c4)-c4c(c(C(N)=O)nn4-c4ccc(F)cc4)CC5)c(Cl)cn3)CC2)cn1`, for which the half-inhibitory concentration (IC50) in series [1] amounted to 10 nM; in series [6] it was 1.3 nM. Moreover, the figures for the T1/2 in series [2] and in series [3] were 6 h and over 4 h, respectively. In series [4] (liver microsomes), this molecule yielded a half-life of 0.05 h. In series [5], the “inhibition (INH)” value turned out to be 58%.

On to `COCCCn1cc(CN2CCN(c3cc(C(=O)Nc4ccc5c(c4)-c4c(c(C(N)=O)nn4-c4ccc(F)cc4)CC5)c(Cl)cn3)CC2)cn1`, for which the IC50 in series [1] is 16 nM; in series [6] it was 2.8 nM. For the same molecule, the T1/2 is 4 h in series [2] and over 4 h in series [3]. The molecule also displayed a half-life in series [4] (liver microsomes) of 0.05 h. Also, in series [5], the “inhibition (INH)” value is given as 76%.

Regarding `N#CCCn1cc(CN2CCN(c3cc(C(=O)Nc4ccc5c(c4)-c4c(c(C(N)=O)nn4-c4ccc(F)cc4)CC5)c(Cl)cn3)CC2)cn1`, the IC50 in series [1] amounted to 9 nM; in series [6], 7.6 nM. In addition, the T1/2 was 5 h in series [2] and over 4 h in series [3]. In series [4] (liver microsomes), this molecule returned a half-life of 0.1 h. Moreover, in series [5], the “inhibition (INH)” value came to 98%.

As to `NC(=O)c1nn(-c2ccc(F)cc2)c2c1CCc1ccc(NC(=O)c3cc(N4CCN(Cc5cnn(CC(=O)NCCO)c5)CC4)ncc3Cl)cc1-2`, the half-maximal inhibitory concentration (IC50) in series [1] is 9 nM; in series [6], 1 nM. For the same molecule, the T1/2 in series [2] was 5 h; in series [3], under 4 h. The molecule also had a half-life in series [4] (microsomes) of 2 h. For the same molecule, the “inhibition (INH)” value in series [5] stood at 12%.

Consider `CN(C)CCCn1cc(CN2CCN(c3cc(C(=O)Nc4ccc5c(c4)-c4c(c(C(N)=O)nn4-c4ccc(F)cc4)CC5)c(Cl)cn3)CC2)cn1`, for which the IC50 in series [1] amounted to 12 nM; in series [6], 3.7 nM. Further, the T1/2 in series [2] is 4 h; in series [3], over 4 h. Further, the half-life in series [4] (liver microsomes) came to 0.183 h. The “inhibition (INH)” value in series [5] was determined as 42%.

For `COCCOCCCn1cc(CN2CCN(c3cc(C(=O)Nc4ccc5c(c4)-c4c(c(C(N)=O)nn4-c4ccc(F)cc4)CC5)c(Cl)cn3)CC2)cn1`, the IC50 in series [1] is 21 nM; in series [6] it was 6.6 nM. The T1/2 in series [2] was 4 h; in series [3] it was under 4 h. Moreover, in series [4] (liver microsomes), the half-life was determined as 0.05 h. Also, the “inhibition (INH)” value in series [5] amounted to 69%.

As to `CCOC(=O)Cn1cc(CN2CCN(c3cc(C(=O)Nc4ccc5c(c4)-c4c(c(C(N)=O)nn4-c4ccc(F)cc4)CC5)c(Cl)cn3)CC2)cn1`, the IC50 in series [1] was 6 nM; in series [6], 1 nM. Moreover, the T1/2 in series [2] is 5 h; in series [3] it was over 4 h. The molecule further yielded a half-life in series [4] (liver microsomes) of 0.05 h. Moreover, the “inhibition (INH)” value in series [5] is on record as 95%.

In the case of `CN(C)C(=O)Cn1cc(CN2CCN(c3cc(C(=O)Nc4ccc5c(c4)-c4c(c(C(N)=O)nn4-c4ccc(F)cc4)CC5)c(Cl)cn3)CC2)cn1`, the IC50 was determined as 13 nM in series [1] and 2.3 nM in series [6]. Besides, the values for the T1/2 in series [2] and in series [3] were 5 h and under 4 h, respectively. Moreover, the half-life in series [4] (liver microsomes) is 0.133 h. In series [5], the “inhibition (INH)” value is on record as 50%.

Regarding `NC(=O)c1nn(-c2ccc(F)cc2)c2c1CCc1ccc(NC(=O)c3cc(N4CCN(Cc5cnn(CCCO)c5)CC4)ncc3Cl)cc1-2`, the IC50 in series [1] was found to be 15 nM; in series [6], 2.2 nM. Moreover, the T1/2 in series [2] is 5 h; in series [3] it was over 4 h. In series [4] (microsomes), this molecule returned a half-life of 0.15 h. Further, the “inhibition (INH)” value in series [5] worked out at 49%.
